Bioassay records (PubChem BioAssay)
Rows were chosen to be rich in hits. Some 1.3% of all compounds tested hit in one or more screens of this group.
NR2E3 ag-1 – agonists of human nuclear receptor NR2E3 | GST-NR2E3/biotin-RetCOR TR-FRET, 1536-well | hit rate 0.12% among 320,000 | Q9Y5X4 | inhibition of corepressor binding, % at 4.78 µM | AID 2300;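 active means percent inhibition above the cutoff of mean plus 3 SD of all tested compounds, set per screening campaign, cut at about 20% in these data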;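 further: 0% = DMSO wells and 100% = biotin wells as full block of FRET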
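System: GST-tagged NR2E3 plus biotinylated RetCOR corepressor; Amount: 1.35 nM GST-tagged NR2E3 final; Dosing: single nominal compound dose of 4.8 µM; Schedule: 5 h incubation at 4 °C; Technique: TR-FRET with europium anti-GST and streptavidin-D2, 340 nm excitation; Controls: biotin wells as high control, 0.6% DMSO wells as low control.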
PP5 inh – inhibitors of human protein phosphatase 5 (PP5) | purified PP5c, OMFP substrate fluorescence | inhibition, % at 6.7 µM | hit rate 0.18% among 320,000;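 active means inhibition above the campaign's mean inhibition across all tested compounds plus 3 SD, cut at about 9.5% in these data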;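 further: 0% = DMSO only and 100% = 100 µM cantharidin control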
PP1 counter – counter-screen for PP5 inhibitors: inhibitors of human PP1-alpha; P62136; purified PP1alpha, OMFP fluorescence; inhibition, % at 6.7 µM; hit rate 0.9% among 320,000;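 active means inhibition above the mean inhibition of all tested compounds plus 3 SD, computed separately for each screening campaign, cut at about 15% in these data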
Target sequence (P62136 whole entry, looked up): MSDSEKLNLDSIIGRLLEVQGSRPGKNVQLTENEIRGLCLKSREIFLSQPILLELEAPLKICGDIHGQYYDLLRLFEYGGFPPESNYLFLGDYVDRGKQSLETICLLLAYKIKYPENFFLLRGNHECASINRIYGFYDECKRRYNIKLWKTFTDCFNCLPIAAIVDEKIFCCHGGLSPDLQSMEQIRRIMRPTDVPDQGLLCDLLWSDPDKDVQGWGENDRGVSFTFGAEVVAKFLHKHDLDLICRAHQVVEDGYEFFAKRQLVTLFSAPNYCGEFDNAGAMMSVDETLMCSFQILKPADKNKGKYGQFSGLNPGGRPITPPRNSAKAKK
NR2E3 ag-2 – human photoreceptor-specific nuclear receptor agonism; CHO-S Gal4-NCOR/VP16-NR2E3 two-hybrid, luciferase; hit rate 0.35% among 360,000; AID 602229; inhibition of corepressor binding, % at 3.98 µM; Q9Y5X4;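 active means inhibition above the mean of all tested compounds plus 3 SD, cut at about 70% in these data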;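 further: 0% = DMSO with NR2E3 transfected cells and 100% = cells lacking NR2E3 construct; higher means lower luciferase signal from less NR2E3 corepressor binding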
An asterisk follows results filed as active; nt = no result given.

SMILES | NR2E3 ag-1 | PP5 inh | PP1 counter | NR2E3 ag-2
Cc1ccc(OCc2nnn(CC(=O)NS(=O)(=O)c3c(C)noc3C)c2-c2ccccc2)cc1 | nt | nt | nt | 4.7
Cc1nn(CCC(=O)O)c2nc(-c3cccnc3)cc(C(F)(F)F)c12 | -2.4 | 1.3 | -0.1 | -6.0
Cc1cccc(NC(=O)c2ccc(S(=O)(=O)NCc3cccnc3)cc2)c1 | 0.1 | 3.5 | 2.5 | -23.0
O=c1[nH]cnc2c1ncn2C1OC(CO)CC1F (centres undefined) | nt | nt | nt | 6.0
COc1ccc2c(c1)CSC(c1ccccc1)C2=O (centres undefined) | nt | nt | nt | -26.6
COc1cc2c(cc1NC(=O)c1cc(-c3ccncc3)nc3ccccc13)oc1ccccc12 | -2.6 | 1.2 | 15.4* | -21.1
CCCNC(=O)Cn1cnc2sc(C(=O)NCCN(CC)CC)c(C)c2c1=O | 2.9 | 4.7 | 16.3* | 9.6
Cc1ccc(Cl)cc1NC(=S)N/N=C/c1cccc2ccccc12 | -1.6 | 3.3 | 6.6 | -32.4
CCSc1nnc(N2C(=O)c3ccc(C(=O)c4ccc(C(=O)O)cc4)cc3C2=O)s1 | -3.4 | 1.1 | -1.2 | 1.9
O=C(c1cc(-c2ccc(F)cc2)on1)N1CCCc2ccccc21 | 0.3 | 1.9 | 15.9* | -89.1
COc1cc(OC)c(C2C(C(=O)Nc3ccccc3)=C(C)Nc3ncnn32)cc1OC (centres undefined) | 1.6 | -0.1 | -6.5 | 0.1
COCCCNC(=O)c1ccc2c(=O)n(Cc3ccc4c(c3)OCO4)c(=S)[nH]c2c1 | -48.0 | 3.0 | 16.8* | -2.6
Cc1ccc2c(c1)C(=O)C(=O)N2CCCOc1ccccc1C | 1.8 | 2.1 | 15.4* | 0.4
Cc1cc(C)cc(NC(=S)NCC2CCN(C(C)c3ccccc3)C2)c1 (centres undefined) | 1.1 | 4.6 | -2.2 | 23.4
Cc1ccc(OCc2cc(C(=O)NC3CCc4ccccc43)no2)cn1 (centres undefined) | nt | nt | nt | 44.2
CCC(CC)Nc1ccc(C(CC(N)=O)NC(=O)Cc2cccc3ccccc23)cc1[N+](=O)[O-] (centres undefined) | -1.2 | 1.7 | 17.3* | 7.4
C(#CC1CCCC1)c1ccc2c(c1)COc1c3ccccc3nn1-2 | 4.1 | -4.1 | -3.6 | -99.5
O=C(Nc1ccccc1C(F)(F)F)c1cc(-c2ccccc2O)on1 | -0.2 | 1.1 | 16.1* | -82.2
Nc1ccc(NC(=O)c2ccc(C(=O)Nc3ccc(N)cc3)cc2)cc1 | 0.4 | 0.6 | 16.4* | -1.1
Cc1c(C(=O)NCc2cccc([N+](=O)[O-])c2)sc(=O)n1Cc1ccccc1F | nt | nt | nt | 19.2
CC(C)NC(=O)Cn1c(SCC(=O)NC2CCCC2)nc2ccccc21 | 2.6 | 0.0 | -2.4 | -27.8
N=C1/C(=C/c2ccc(-c3cccc(C(=O)O)c3)o2)C(=O)N=C2SC(CC(=O)N3CCOCC3)=NN12 | 2.4 | 0.1 | -2.9 | -64.4
CC(C)(C)C1CCc2nc(NC(=O)Cc3cn4ccsc4n3)sc2C1 (centres undefined) | -2.8 | 5.6 | 15.6* | -46.7
COCCn1c(SCc2nc3scc(-c4ccc(Cl)cc4)c3c(=O)[nH]2)nnc1-c1cccc(C)c1 | -1.2 | 2.7 | 15.8* | 17.7
CCN(CC)CC(C)CNC(=O)C1(O)c2ccccc2NC(=O)N1c1ccc(Cl)c(Cl)c1 (centres undefined) | -1.6 | 2.2 | 15.4* | -28.3
SMILES | NR2E3 ag-1 | PP5 inh | PP1 counter | NR2E3 ag-2
CC(Sc1nnc(NCc2ccccc2)s1)C(=O)Nc1ccc2c(c1)C(=O)c1ccccc1C2=O (centres undefined) | 0.5 | 3.1 | 16.5* | -140.7
FC(F)(F)c1ccccc1Cc1c(-c2cccc(Cl)c2)nc2c3ccccc3ccn12 | nt | nt | nt | -1.7
COc1ccc(-c2nc3ccc(C)cn3c2NCc2ccccc2)cc1SC1CCCCC1 | 1.1 | 3.5 | 17.4* | -7.0
N#Cc1c(N2CCN(C(=O)c3ccccc3)CC2)nc(-c2ccccc2)c2c1CCCC2 | 5.8 | 1.1 | 15.6* | -96.4
Nc1nc(N)nc(-c2cc([N+](=O)[O-])ccc2O)n1 | -0.5 | -1.6 | -1.9 | 33.4
O=C(CCn1nnc2ccccc21)Nc1nnc(-c2ccccc2F)s1 | -1.9 | 3.0 | 16.7* | -21.3
CC(/C=C1\SC(=S)N(CCCC(=O)Nc2ccc(C(=O)O)c(O)c2)C1=O)=C\c1ccccc1 | 0.9 | 0.6 | 17.2* | nt
O=C(COC(=O)CCC(=O)c1ccc(F)cc1)Nc1nnc(-c2ccccc2)o1 | 0.7 | -2.3 | 2.5 | 6.3
CCCCc1cc(=O)oc2c(C)c(OCC(=O)N3C[C@H]4C[C@@H](C3)c3cccc(=O)n3C4)ccc12 | 3.4 | 5.3 | 17.1* | -34.3
Cc1cccc(NC(=O)COC(=O)c2c(-c3ccccc3)noc2C)c1 | nt | nt | nt | -3.6
Nc1ccn([C@@H]2O[C@H](C(=O)N3CCCN(Cc4cccs4)CC3)[C@@H](O)[C@H]2O)c(=O)n1 | nt | nt | nt | 14.1
